According to the M2OR odorant receptor database:
Changes are numbered by the printed parent chain.

Experiments:
Conditions in all cases: stereoisomer not certain
OR6B3 (Homo sapiens) = molecular target: T1, OR6B3 (Homo sapiens) (UniProt Q8NGW1)
T1 sequence (whole entry): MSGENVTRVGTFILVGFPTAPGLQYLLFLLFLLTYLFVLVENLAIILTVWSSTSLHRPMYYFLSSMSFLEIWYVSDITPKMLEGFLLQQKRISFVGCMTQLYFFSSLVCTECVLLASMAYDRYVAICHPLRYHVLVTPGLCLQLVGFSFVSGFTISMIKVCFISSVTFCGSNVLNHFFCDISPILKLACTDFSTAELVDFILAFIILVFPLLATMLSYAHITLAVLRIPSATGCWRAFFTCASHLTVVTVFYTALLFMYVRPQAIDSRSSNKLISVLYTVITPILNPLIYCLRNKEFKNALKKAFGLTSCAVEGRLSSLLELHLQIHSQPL
Procedure, shortened: (§1)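 Whether a receptor–molecule pair is responsive (active) rests on the original authors' judgment that its measured signal was statistically different from baseline. Pairs without that judgment are non-responsive (inactive). Sources used varied assay methods, commonly transient luciferase assays in mammalian cell lines.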

OR6B3 T48I R131C = tested on: T2, OR6B3 T48I R131C
T2 sequence (whole entry): T1 sequence (whole entry) with T48I, R131C
Procedure, shortened: as §1

OR6C1 (Homo sapiens) = molecular target: T3, OR6C1 (Homo sapiens) (UniProt Q96RD1)
T3 sequence (whole entry): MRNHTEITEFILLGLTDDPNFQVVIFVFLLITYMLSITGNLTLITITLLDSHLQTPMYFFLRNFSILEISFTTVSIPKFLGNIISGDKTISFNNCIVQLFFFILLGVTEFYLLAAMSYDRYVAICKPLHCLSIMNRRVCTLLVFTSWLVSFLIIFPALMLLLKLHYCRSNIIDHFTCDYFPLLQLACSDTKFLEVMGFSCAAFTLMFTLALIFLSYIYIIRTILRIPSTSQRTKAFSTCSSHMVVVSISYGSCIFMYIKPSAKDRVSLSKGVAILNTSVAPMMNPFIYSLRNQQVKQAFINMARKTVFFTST
Procedure, shortened: as §1

OR6C1 C130Y H165D V246I = tested on: T4, OR6C1 C130Y H165D V246I
T4 sequence (whole entry): T3 sequence (whole entry) with C130Y, H165D, V246I
Procedure, shortened: as §1

OR6C2 (Homo sapiens) = molecular target: T5, OR6C2 (Homo sapiens) (UniProt Q9NZP2)
T5 sequence (whole entry): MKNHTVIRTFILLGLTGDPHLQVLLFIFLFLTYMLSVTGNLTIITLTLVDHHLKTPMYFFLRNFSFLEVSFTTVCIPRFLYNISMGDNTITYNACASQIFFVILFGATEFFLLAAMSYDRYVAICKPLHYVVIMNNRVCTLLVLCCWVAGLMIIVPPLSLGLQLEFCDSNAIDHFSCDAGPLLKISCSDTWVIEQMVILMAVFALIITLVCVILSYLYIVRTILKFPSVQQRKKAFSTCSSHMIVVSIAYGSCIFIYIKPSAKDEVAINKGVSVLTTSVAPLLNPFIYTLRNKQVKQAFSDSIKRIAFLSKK
Procedure, shortened: as §1

OR6C3 (Homo sapiens) = molecular target: T6, OR6C3 (Homo sapiens) (UniProt Q9NZP0)
T6 sequence (whole entry): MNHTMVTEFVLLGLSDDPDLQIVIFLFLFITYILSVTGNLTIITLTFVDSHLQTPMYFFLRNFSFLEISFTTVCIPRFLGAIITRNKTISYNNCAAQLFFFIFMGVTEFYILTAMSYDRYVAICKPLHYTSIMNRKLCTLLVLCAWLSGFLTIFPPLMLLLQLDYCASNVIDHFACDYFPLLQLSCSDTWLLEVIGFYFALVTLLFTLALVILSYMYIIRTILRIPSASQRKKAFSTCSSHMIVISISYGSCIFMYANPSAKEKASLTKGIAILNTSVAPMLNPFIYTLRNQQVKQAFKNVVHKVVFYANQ
Procedure, shortened: as §1

OR6C4 (Homo sapiens) = molecular target: T7, OR6C4 (Homo sapiens) (UniProt Q8NGE1)
T7 sequence (whole entry): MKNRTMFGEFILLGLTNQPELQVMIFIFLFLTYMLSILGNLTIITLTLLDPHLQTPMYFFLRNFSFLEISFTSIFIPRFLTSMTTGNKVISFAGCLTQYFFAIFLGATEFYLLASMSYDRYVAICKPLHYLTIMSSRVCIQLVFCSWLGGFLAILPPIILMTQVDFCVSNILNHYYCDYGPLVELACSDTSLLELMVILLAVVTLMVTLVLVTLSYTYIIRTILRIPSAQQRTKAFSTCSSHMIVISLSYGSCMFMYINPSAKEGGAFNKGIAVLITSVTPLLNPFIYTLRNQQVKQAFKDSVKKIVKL
Procedure, shortened: as §1

OR6C4 = tested on: T8, OR6C4
T8 sequence (whole entry): T7 sequence (whole entry) with I37V
Procedure, shortened: as §1

OR6C6 (Homo sapiens) = molecular target: T9, OR6C6 (Homo sapiens) (UniProt A6NF89)
T9 sequence (whole entry): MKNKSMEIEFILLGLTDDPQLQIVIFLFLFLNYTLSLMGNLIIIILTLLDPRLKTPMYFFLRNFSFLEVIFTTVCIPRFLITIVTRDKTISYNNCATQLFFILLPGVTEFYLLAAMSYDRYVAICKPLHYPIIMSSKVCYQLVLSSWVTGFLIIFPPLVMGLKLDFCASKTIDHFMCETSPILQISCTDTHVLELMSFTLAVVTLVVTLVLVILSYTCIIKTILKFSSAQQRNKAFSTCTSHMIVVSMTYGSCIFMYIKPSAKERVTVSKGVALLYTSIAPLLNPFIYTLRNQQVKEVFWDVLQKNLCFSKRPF
Procedure, shortened: as §1

OR6C6 M6I = tested on: T10, OR6C6 M6I
T10 sequence (whole entry): T9 sequence (whole entry) with M6I
Procedure, shortened: as §1

OR6C65 (Homo sapiens) = molecular target: T11, OR6C65 (Homo sapiens) (UniProt A6NJZ3)
T11 sequence (whole entry): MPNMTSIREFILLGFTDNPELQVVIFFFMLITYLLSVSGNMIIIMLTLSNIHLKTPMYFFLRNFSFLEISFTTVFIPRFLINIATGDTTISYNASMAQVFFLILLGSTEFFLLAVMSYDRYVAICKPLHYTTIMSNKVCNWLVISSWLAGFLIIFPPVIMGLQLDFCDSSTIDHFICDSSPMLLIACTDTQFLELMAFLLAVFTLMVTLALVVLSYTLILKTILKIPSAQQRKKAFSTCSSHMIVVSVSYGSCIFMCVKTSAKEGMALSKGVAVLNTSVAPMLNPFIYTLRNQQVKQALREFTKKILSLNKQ
Procedure, shortened: as §1

OR6C68 (Homo sapiens) = molecular target: T12, OR6C68 (Homo sapiens) (UniProt A6NDL8)
T12 sequence (whole entry): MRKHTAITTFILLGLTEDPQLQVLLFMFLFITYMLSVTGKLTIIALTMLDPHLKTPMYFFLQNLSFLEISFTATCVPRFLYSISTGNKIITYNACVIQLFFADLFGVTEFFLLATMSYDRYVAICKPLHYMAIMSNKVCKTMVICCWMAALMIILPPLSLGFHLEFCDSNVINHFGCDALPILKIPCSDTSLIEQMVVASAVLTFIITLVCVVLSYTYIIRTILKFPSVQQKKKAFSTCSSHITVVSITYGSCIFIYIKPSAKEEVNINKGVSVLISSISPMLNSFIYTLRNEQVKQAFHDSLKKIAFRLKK
Procedure, shortened: as §1

OR6C70 (Homo sapiens) = molecular target: T13, OR6C70 (Homo sapiens) (UniProt A6NIJ9)
T13 sequence (whole entry): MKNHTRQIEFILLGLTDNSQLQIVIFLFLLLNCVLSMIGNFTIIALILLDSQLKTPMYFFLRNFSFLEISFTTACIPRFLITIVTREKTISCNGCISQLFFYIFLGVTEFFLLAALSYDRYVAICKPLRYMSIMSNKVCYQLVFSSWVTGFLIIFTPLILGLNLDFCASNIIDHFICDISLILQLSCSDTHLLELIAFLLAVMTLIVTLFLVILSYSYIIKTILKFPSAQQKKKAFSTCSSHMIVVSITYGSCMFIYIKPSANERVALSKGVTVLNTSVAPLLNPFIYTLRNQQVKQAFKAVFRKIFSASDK
Procedure, shortened: as §1

OR6C74 (Homo sapiens) = molecular target: T14, OR6C74 (Homo sapiens) (UniProt A6NCV1)
T14 sequence (whole entry): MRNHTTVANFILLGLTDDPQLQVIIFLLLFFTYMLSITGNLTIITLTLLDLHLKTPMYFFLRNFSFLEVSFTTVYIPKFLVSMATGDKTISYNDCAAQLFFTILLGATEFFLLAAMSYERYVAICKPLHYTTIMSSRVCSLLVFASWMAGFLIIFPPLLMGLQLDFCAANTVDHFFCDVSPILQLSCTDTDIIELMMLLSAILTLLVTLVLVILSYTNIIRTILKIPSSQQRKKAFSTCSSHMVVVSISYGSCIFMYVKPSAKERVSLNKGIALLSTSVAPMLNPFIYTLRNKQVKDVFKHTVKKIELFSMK
Procedure, shortened: as §1

OR6C75 (Homo sapiens) = molecular target: T15, OR6C75 (Homo sapiens) (UniProt A6NL08)
T15 sequence (whole entry): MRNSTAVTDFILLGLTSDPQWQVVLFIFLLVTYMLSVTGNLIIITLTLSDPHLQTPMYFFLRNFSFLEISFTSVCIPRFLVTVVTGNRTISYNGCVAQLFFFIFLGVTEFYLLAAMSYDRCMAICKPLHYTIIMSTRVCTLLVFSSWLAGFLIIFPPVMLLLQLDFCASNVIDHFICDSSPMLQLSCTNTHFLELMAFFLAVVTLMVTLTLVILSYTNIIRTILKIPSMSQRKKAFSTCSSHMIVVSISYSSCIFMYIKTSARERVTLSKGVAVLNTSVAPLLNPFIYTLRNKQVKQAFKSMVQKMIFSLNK
Procedure, shortened: as §1

OR6C76 (Homo sapiens) = molecular target: T16, OR6C76 (Homo sapiens) (UniProt A6NM76)
T16 sequence (whole entry): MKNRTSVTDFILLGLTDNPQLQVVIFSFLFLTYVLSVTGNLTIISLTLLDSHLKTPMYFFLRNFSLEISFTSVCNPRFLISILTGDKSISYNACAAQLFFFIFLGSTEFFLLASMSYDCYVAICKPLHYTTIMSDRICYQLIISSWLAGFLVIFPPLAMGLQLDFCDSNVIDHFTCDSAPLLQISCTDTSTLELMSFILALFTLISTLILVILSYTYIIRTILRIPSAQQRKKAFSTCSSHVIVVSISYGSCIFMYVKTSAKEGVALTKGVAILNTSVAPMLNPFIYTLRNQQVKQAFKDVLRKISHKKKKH
Procedure, shortened: as §1

OR6F1 (Homo sapiens) = molecular target: T17, OR6F1 (Homo sapiens) (UniProt Q8NGZ6)
T17 sequence (whole entry): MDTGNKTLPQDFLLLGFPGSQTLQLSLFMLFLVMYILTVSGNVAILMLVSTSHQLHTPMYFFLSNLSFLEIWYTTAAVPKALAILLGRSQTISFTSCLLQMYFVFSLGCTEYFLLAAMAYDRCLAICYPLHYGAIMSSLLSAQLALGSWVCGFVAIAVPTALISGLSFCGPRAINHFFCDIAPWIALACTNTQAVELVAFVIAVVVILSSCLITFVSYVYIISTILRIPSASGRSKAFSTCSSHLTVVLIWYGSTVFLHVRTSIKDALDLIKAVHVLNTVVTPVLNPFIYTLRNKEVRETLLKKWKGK
Procedure, shortened: as §1

OR6J1 (Homo sapiens) [1] = molecular target: T18, OR6J1 (Homo sapiens) (UniProt Q8NGC5)
T18 sequence (whole entry): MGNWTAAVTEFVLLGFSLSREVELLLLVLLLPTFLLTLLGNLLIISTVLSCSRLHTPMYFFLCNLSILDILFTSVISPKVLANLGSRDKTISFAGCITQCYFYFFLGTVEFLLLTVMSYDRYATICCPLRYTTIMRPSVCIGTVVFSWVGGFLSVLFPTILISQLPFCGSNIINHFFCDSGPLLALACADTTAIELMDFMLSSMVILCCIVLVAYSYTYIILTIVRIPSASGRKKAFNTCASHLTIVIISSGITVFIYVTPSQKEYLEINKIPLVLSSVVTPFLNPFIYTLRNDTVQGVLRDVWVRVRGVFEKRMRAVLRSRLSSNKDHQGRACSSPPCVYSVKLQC
Procedure, shortened: as §1

OR6K2 (Homo sapiens) = molecular target: T19, OR6K2 (Homo sapiens) (UniProt Q8NGY2)
T19 sequence (whole entry): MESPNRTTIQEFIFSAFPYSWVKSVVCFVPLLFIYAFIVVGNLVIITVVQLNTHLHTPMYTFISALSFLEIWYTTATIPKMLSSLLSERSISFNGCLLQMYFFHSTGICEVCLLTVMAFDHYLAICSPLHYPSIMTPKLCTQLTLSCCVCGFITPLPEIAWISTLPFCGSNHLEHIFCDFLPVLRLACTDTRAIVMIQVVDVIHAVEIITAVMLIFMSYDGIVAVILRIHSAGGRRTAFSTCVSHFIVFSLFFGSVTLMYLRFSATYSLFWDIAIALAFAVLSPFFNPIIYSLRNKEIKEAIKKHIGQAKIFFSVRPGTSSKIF
Procedure, shortened: as §1

OR6J1 (Homo sapiens) [2] = molecular target: T20, OR6J1 (Homo sapiens) (UniProt Q8NGC5); remark: listed apart in the source
T20 sequence (whole entry): T18 sequence (whole entry) with S250P
Procedure, shortened: as §1

Measured: odorant receptor agonist call;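 further: active if original authors judged signal statistically different from baseline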

CC1=C(O)C(=O)OC1C (stereo not given)
not listed: OR6J1 (Homo sapiens) [2]
inactive: all other assays above

CCCC(S)CCOC(C)=O (stereo not given)
not listed: OR6J1 (Homo sapiens) [2]
inactive: all other assays above

CCC1OC(=O)C(O)=C1C (stereo not given)
not listed: OR6J1 (Homo sapiens) [2]
inactive: all other assays above

CC1=C(O)C(=O)C(C)O1 (stereo not given)
not listed: OR6J1 (Homo sapiens) [2]
inactive: all other assays above

CCC(S)C(C)CO (stereo not given)
not listed: OR6B3 T48I R131C | OR6C1 C130Y H165D V246I | OR6C4 | OR6C6 M6I | OR6J1 (Homo sapiens) [1]
inactive: all other assays above

CC(CO)CS (stereo not given)
not listed: OR6B3 T48I R131C | OR6C1 C130Y H165D V246I | OR6C4 | OR6C6 M6I | OR6J1 (Homo sapiens) [1]
inactive: all other assays above

Cc1cnc(C)c(C)n1
not listed: OR6J1 (Homo sapiens) [2]
inactive: all other assays above
